HTR2A ag: mouse HTR2A agonism via beta-arrestin recruitment; AID 624169; CHO-K1 mHTR2A beta-arrestin complementation, luminescence; percent of 30 µM serotonin response; 360,000 compounds, 0.66% hits; activation, % at 7.6 µM; P35363;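 active = activation above a run cutoff, the mean activation of all tested compounds plus 3 SD, cut at about 14% in these data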;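 also: 0% = plate median of compound wells and 100% = 30 µM serotonin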
MC4R barr agon: human MC4R agonism via beta-arrestin; U2OS MC4R beta-arrestin complementation, luminescence; percent of melanotan II response, DMSO zero; activation, % at 8.9 µM; 360,000 compounds, 0.98% hits;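 active = activation above a per-plate cutoff, the mean activation of sample wells on that plate plus 3 SD, cut at about 8% in these data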
Hep lipid drop: hepatic lipid droplet formation modulation | AML12 mouse hepatocytes, oleate lipid droplets, BODIPY imaging | inhibition, % at 6.5 µM | 240,000 compounds, 0.4% hits | AID 1656;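 active = lipid droplet intensity inhibited by at least 50%, with more than 500 cells counted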
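Assay system: AML12 mouse liver cells | Compound: 6.5 µM single-point dosing | Schedule: Overnight exposure | Technique: Fluorescence imaging, 20x objective, two fields per well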
NTR1 agonist: NTR1 (human) agonism. AID 493036. activation, % at 20 µM. 330,000 compounds, 0.17% hits. NTR1-U2OS beta-arrestin-GFP spot imaging, agonist mode. P30989;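 active = activation at or above 40% of the spot to cytoplasm intensity ratio, with at least 20 cells analyzed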;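 also: 0% = DMSO without peptide and 100% = 100 nM NTR1 peptide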
MC4R antagonist: antagonists of human melanocortin 4 receptor (MC4R) | 360,000 compounds, 0.48% hits | MC4R-expressing cells, MTII-stimulated cAMP, LANCE TR-FRET | P32245 | inhibition, % at 6.5 µM;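 active = inhibition above its plate's cutoff, the mean of tested wells on that plate plus 3 SD, cut at about 29% in these data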;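 also: 0% = Melanotan II alone and 100% = Melanotan II plus saturating MCL0020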
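material = U2OS cells stably expressing human melanocortin 4 receptor (MC4R) | also added = Melanotan II challenge | dosing = single nominal compound dose of 6.5 µM | detection = TR-FRET with Eu-cAMP and labeled anti-cAMP, 671 nm | replication = singlicate | timing = compound 30 min, challenge 1 h, detection 1 h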
PREPL inhibitor: inhibitors of human prolyl oligopeptidase-like enzyme PREPL; 320,000 compounds, 0.68% hits; inhibition, % at 5.96 µM; Q4J6C6; recombinant PREPL, fluorescence polarization activity-based probe; AID 2751; in the data active = inhibition above about 43%;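 also: 0% = enzyme with DMSO and 100% = wells lacking enzyme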
Target sequence (Q4J6C6 whole entry, looked up): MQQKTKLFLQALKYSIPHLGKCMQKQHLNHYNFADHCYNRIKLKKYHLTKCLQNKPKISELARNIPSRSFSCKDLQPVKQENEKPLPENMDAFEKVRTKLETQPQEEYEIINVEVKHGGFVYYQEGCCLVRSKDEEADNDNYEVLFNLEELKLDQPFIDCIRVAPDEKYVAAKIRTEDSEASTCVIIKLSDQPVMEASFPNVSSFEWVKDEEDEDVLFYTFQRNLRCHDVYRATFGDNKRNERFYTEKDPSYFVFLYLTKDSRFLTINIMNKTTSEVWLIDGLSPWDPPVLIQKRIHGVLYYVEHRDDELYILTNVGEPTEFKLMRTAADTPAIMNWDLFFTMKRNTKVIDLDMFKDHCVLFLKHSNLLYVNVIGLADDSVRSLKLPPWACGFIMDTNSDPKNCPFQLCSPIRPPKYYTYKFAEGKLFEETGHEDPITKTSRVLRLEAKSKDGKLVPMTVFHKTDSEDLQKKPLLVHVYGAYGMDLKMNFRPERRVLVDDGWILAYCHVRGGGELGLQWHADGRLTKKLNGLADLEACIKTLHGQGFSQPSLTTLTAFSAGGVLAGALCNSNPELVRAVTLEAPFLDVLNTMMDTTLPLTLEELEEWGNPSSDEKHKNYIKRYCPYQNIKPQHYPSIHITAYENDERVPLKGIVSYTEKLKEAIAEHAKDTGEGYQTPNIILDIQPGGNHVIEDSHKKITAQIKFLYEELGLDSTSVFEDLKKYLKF
* hit, by the source's call; x = no result shown. Sampled rows, rich in hits. Any-hit rate of the full collection: about 2.7%.

SMILES	HTR2A ag	MC4R barr agon	Hep lipid drop	NTR1 agonist	MC4R antagonist	PREPL inhibitor
COc1cc(/C=C2\NC(=S)N(C)C2=O)ccc1OCc1ccccc1F	8	5	-7	3	10	9
Cc1ccccc1C(=O)O/N=C(\N)c1ccccc1	5	-2	10	2	-6	-3
CC(=O)N1CCN(S(=O)(=O)c2cccc(C(=O)OCC(=O)N(CCC#N)c3ccc(F)cc3)c2)CC1	4	0	x	2	3	10
CCCCNCCOCCSc1ccc(Cl)cc1	30*	0	x	-2	8	17
CC(=O)NCCNC(=O)c1ccc(NC2=NC3CS(=O)(=O)CC3S2)cc1 (configuration not stated)	8	0	5	2	7	2
Cc1ccc(NC(=O)NCCSc2ccc(C)cc2)cc1	-4	8.5*	3	1	12	-12
C/C=C(\C)C(=O)OC1[C@H](OC(C)=O)C2(CO)C(CC1(C)C)C1=CCC3C4(C)CCC(O[C@@H]5O[C@H](C(=O)O)[C@@H](O[C@@H]6O[C@H](CO)[C@@H](O)[C@H](O)[C@H]6O)[C@H](O)[C@H]5O[C@H]5O[C@H](CO)[C@@H](O)[C@H](O)[C@H]5O)[C@](C)(CO)C4CCC3(C)[C@]1(C)C[C@H]2O (some centres not stated)	15*	-4	x	x	95*	x
O=C1c2ccccc2C(=O)N1c1cccc2cccnc12	4	0	-9	1	-1	11
Cc1ccc(C)c(NC(=S)N2CCN(c3cccc(C(F)(F)F)c3)CC2)c1	7	9.1*	x	1	8	-7
CC(C)(C)c1ccc(Cn2c(=N)n(CC(O)c3ccco3)c3ccccc32)cc1 (configuration not stated)	-5	1	-16	8	-7	29
CC(=O)N1CCCN(Cc2cn(-c3cc(C)ccc3C)nc2-c2ccccc2)CC1	1	-2	-9	3	-3	7
COc1nnc(-c2ccccc2)s1	7	-3	4	-2	5	7
O=C(c1ccc2c(c1)OCCO2)N1CCN(c2ncc(C(F)(F)F)cc2Cl)CC1	6	2	x	1	9	11
COc1cc(C2NC(=O)NC(C)=C2C(=O)OC(C)C)ccc1OC(=O)c1ccco1 (configuration not stated)	-3	2	-26	0	4	79*
O=C(N/N=C/c1c(O)ccc2ccccc12)c1cccnc1	3	-2	-4	1	-2	22
NC(=O)CC(NC(=O)Cc1ccc(Br)cc1)c1ccc(NC2CCCCCC2)c([N+](=O)[O-])c1 (configuration not stated)	-2	-2	19	30	6	-6
COCCNC(=S)NCCc1ccc(Cl)cc1Cl	-5	0	3	1	7	1
CCCC(C)NC(=O)CSc1nc2ccc(C)cc2[nH]1 (configuration not stated)	0	-2	2	0	10	1
O=C1ON=C(c2ccccc2)/C1=C/c1ccc(-c2ccccc2[N+](=O)[O-])o1	-3	-1	4	x	32*	1
COc1ccc(C(=O)N2CCOC2CNC(=O)C(=O)NCc2ccccc2)cc1 (configuration not stated)	5	2	x	x	2	x
COC(=O)c1cc(C(=O)Nc2cc(C)ccn2)cc([N+](=O)[O-])c1	15*	2	x	2	-2	-2
O=C(COC(=O)c1ccccc1)Nc1cc(S(=O)(=O)N2CCCCCC2)ccc1Cl	6	8.8*	x	5	7	20
CCS(=O)(=O)c1nc(S(=O)(=O)c2ccc(C)cc2)c(N2CCC(C)CC2)s1	-9	-2	-5	3	7	14
Nc1ccc(OCCCc2c(N)nc(N)nc2N)cc1	3	-2	-3	-1	15	52*
O=C1CCCC(=O)C1C(=O)C1CCN(S(=O)(=O)c2ccccc2)CC1	-2	0	4	0	8	1
SMILES	HTR2A ag	MC4R barr agon	Hep lipid drop	NTR1 agonist	MC4R antagonist	PREPL inhibitor
COc1ccccc1CNC(=O)c1ccc2nc3[nH]c4ccccc4c3nc2c1	4	1	73*	7	27	-12
COC(=O)C1=C(C(=O)OC)SC2(S1)C(C(=O)OC)=C(C(=O)OC)SC1=C2c2cc(C)ccc2NC1(C)C	3	-1	-19	7	53*	8
Cc1cccc(CN2[C@H](CO)C=CS2(=O)=O)c1	-3	x	x	x	x	x
COc1cccc(CN2CCN(C(=O)c3cccs3)CC2)c1OC	7	-1	x	1	2	-18
C/C(N)=C(/C#N)C(=O)CSc1nc2scc(-c3ccc(F)cc3)c2c(=O)n1C	-1	-2	-7	9	4	11
Cc1cc(Cl)ccc1OC(C)C(=O)NCCCCc1ccccc1 (configuration not stated)	-5	9.0*	12	8	14	-20
CCOc1ccc(CNc2ccc(N3CCCC3)cc2)cc1	5	-3	-5	15	-7	44*
COc1cc(C(=O)OCC(=O)NCc2ccc(F)cc2)ccc1OCC(C)C	3	8.3*	-11	2	-8	12
Cc1cc(C)n2nc(N)c(N=Nc3ccc4c(c3)OCO4)c2n1	-2	8.6*	12	3	-16	-2
CCn1cnc2cc(NCc3ccc(OC)cc3)ccc21	-5	0	x	0	-4	14
Fc1ccccc1N1CCN(CCCNc2ccc3nncn3n2)CC1	26*	1	x	-1	12	14
CC(C)c1nc(C(=O)N2CCc3c([nH]c4ccccc34)C2c2ccccn2)cs1 (configuration not stated)	-4	9.0*	-17	2	4	1
COc1ccccc1CCC(=O)OCC(=O)c1c(N)n(CC(C)C)c(=O)n(C)c1=O	5	3	x	3	2	4
CCN(CC)C(=O)C1c2ccccc2Oc2ccccc21	-1	2	-14	0	2	54*
COc1cccc2sc(N(CCCN(C)C)C(=O)c3ccc(S(=O)(=O)N4CCc5ccccc5C4)cc3)nc12	-4	9.0*	-21	4	-4	-34
COc1cc(/C=N/NC(=O)COc2c(C)cc([N+](=O)[O-])cc2C)ccc1OC(=O)c1ccccc1	-1	3	-2	0	0	71*
N#C/C(=C\c1c[nH]c2ccc(Br)cc12)c1ccccn1	-4	4	-34	51*	13	24
CCCCNC(=O)COC(=O)c1ccc(NC(C)=O)cc1	2	-4	8	0	-1	20

Screening data as filed in PubChem BioAssay.
